Laboratory results published in ChEMBL document CHEMBL1148461, “Discovery of the first non-peptide full agonists for the human bradykinin B(2) receptor incorporating 4-(2-picolyloxy)quinoline and 1-(2-picolyl)benzimidazole frameworks” (J Med Chem, 2004).

Biological target: T1, B2 bradykinin receptor (Homo sapiens, UniProt P30411)
T1 sequence (P30411 whole entry): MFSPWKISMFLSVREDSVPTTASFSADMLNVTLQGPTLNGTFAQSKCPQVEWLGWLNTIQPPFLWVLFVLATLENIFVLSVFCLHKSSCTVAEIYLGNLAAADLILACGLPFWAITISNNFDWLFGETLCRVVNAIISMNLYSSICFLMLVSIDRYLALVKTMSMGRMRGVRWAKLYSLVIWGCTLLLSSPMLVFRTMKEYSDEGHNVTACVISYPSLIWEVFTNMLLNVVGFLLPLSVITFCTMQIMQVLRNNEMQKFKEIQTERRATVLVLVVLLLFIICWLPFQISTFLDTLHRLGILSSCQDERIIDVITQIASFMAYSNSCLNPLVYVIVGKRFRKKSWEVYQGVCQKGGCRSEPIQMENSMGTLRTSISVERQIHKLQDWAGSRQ
Experiment: Inhibition of [3H]BK (1.0 nM) binding to the human bradykinin receptor B2, expressed in CHO cells
Assay type: cell-based
Summary of the method: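 Whole CHO (dhfr-) cells stably expressing human B2, seeded 3.0 × 10^4 cells/well and cultured 1 day. Incubated with 1.0 nM [3H]BK plus test compound for 2 h at 4 °C in pH 7.2 HEPES/N-methyl-D-glucamine buffer with bacitracin, enalaprilat and 0.1% BSA. Cells lysed in SDS/NaOH for scintillation counting. Nonspecific binding with 1 μM BK; three experiments.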

| IC50 [nM] | Compound |
| --- | --- |
| 0.56 | Cc1cc(OCc2ccccn2)c2cccc(OCc3c(Cl)ccc(N(C)C(=O)CNC(=O)/C=C/c4ccc(NC(=O)c5ccncc5)cc4)c3Cl)c2n1 |
| 2.5 | COc1nc2c(OCc3c(Cl)ccc(N(C)C(=O)CNC(=O)/C=C/c4ccc(NC(C)=O)nc4)c3Cl)cccc2n1Cc1ccccc1 |
| 1.4 | CNC(=O)c1ccc(/C=C/C(=O)NCC(=O)N(C)c2ccc(Cl)c(COc3cccc4c(OCc5ccccn5)cc(C)nc34)c2Cl)cn1 |
| > 1000 | CNC(=O)c1ccc(/C=C/C(=O)NCC(=O)N(C)c2ccc(Cl)c(COc3cccc4c(OCC(=O)O)cc(C)nc34)c2Cl)cc1 |
| 2.4 | Cc1cc(OCc2ccccn2)c2cccc(OCc3c(Cl)ccc(N(C)C(=O)CNC(=O)/C=C/c4ccc(NC(=O)Cc5ccncc5)nc4)c3Cl)c2n1 |
| 0.68 | COc1nc2c(OCc3c(Cl)ccc(N(C)C(=O)CNC(=O)/C=C/c4ccc(NC(C)=O)nc4)c3Cl)cccc2n1Cc1ccccn1 |
| 0.91 | CCOC(=O)Cn1c(OC)nc2c(OCc3c(Cl)ccc(N(C)C(=O)CNC(=O)/C=C/c4ccc(NC(C)=O)nc4)c3Cl)cccc21 |
| 1.2 | CC(=O)Nc1ccc(/C=C/C(=O)NCC(=O)N(C)c2ccc(Cl)c(COc3cccc4c(OCc5ccccn5)cc(C)nc34)c2Cl)cn1 |
| 3.5 | COCCn1c(OC)nc2c(OCc3c(Cl)ccc(N(C)C(=O)CNC(=O)/C=C/c4ccc(NC(C)=O)nc4)c3Cl)cccc21 |
| 0.69 | CNC(=O)c1ccc(/C=C/C(=O)NCC(=O)N(C)c2ccc(Cl)c(COc3cccc4c(OCc5ccccn5)cc(C)nc34)c2Cl)cc1OC |
| 0.83 | Cc1cc(OCc2ccccn2)c2cccc(OCc3c(Cl)ccc(N(C)C(=O)CNC(=O)/C=C/c4ccc(N5CCCC5=O)cc4)c3Cl)c2n1 |

Biological target: T2, B2 bradykinin receptor (Homo sapiens) (UniProt P30411)
T2 sequence (whole entry): T1 sequence (P30411 whole entry)
Experiment: (§1) Relative induced inositol phosphate formation in CHO cells expressing the human B2 receptor compared to bradykinin (10 nM)
Assay type: functional, cell-based
Summary of the method: (§2)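 Human B2-expressing CHO cells labeled with [3H]inositol (1 μCi/mL) for 24 h, preincubated with 10 mM LiCl, then exposed to compound for 30 min at 37 °C. Stopped with 5% TCA; IP1–IP3 separated by anion-exchange chromatography and counted. Basal radioactivity subtracted; response expressed relative to 10 nM BK.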

| Relative agonistic activity [%] | Compound |
| --- | --- |
| 26.9 | Cc1cc(OCc2ccccn2)c2cccc(OCc3c(Cl)ccc(N(C)C(=O)CNC(=O)/C=C/c4ccc(NC(=O)c5ccncc5)cc4)c3Cl)c2n1 |
| 57.6 | CNC(=O)c1ccc(/C=C/C(=O)NCC(=O)N(C)c2ccc(Cl)c(COc3cccc4c(OCc5ccccn5)cc(C)nc34)c2Cl)cn1 |
| 40.3 | Cc1cc(OCc2ccccn2)c2cccc(OCc3c(Cl)ccc(N(C)C(=O)CNC(=O)/C=C/c4ccc(NC(=O)Cc5ccncc5)nc4)c3Cl)c2n1 |
| 57 | CC(=O)Nc1ccc(/C=C/C(=O)NCC(=O)N(C)c2ccc(Cl)c(COc3cccc4c(OCc5ccccn5)cc(C)nc34)c2Cl)cn1 |
| 73.9 | CNC(=O)c1ccc(/C=C/C(=O)NCC(=O)N(C)c2ccc(Cl)c(COc3cccc4c(OCc5ccccn5)cc(C)nc34)c2Cl)cc1OC |
| 67.4 | Cc1cc(OCc2ccccn2)c2cccc(OCc3c(Cl)ccc(N(C)C(=O)CNC(=O)/C=C/c4ccc(N5CCCC5=O)cc4)c3Cl)c2n1 |

Biological target: T2, B2 bradykinin receptor (Homo sapiens)
Experiment: as §1
Assay type: functional, cell-based
Summary of the method: as §2

| Relative agonistic activity [%] | Compound |
| --- | --- |
| 42.3 | Cc1cc(OCc2ccccn2)c2cccc(OCc3c(Cl)ccc(N(C)C(=O)CNC(=O)/C=C/c4ccc(NC(=O)c5ccncc5)cc4)c3Cl)c2n1 |
| 50.5 | CNC(=O)c1ccc(/C=C/C(=O)NCC(=O)N(C)c2ccc(Cl)c(COc3cccc4c(OCc5ccccn5)cc(C)nc34)c2Cl)cn1 |
| 39.8 | Cc1cc(OCc2ccccn2)c2cccc(OCc3c(Cl)ccc(N(C)C(=O)CNC(=O)/C=C/c4ccc(NC(=O)Cc5ccncc5)nc4)c3Cl)c2n1 |
| 43.4 | CC(=O)Nc1ccc(/C=C/C(=O)NCC(=O)N(C)c2ccc(Cl)c(COc3cccc4c(OCc5ccccn5)cc(C)nc34)c2Cl)cn1 |
| 54.9 | CNC(=O)c1ccc(/C=C/C(=O)NCC(=O)N(C)c2ccc(Cl)c(COc3cccc4c(OCc5ccccn5)cc(C)nc34)c2Cl)cc1OC |
| 42.9 | Cc1cc(OCc2ccccn2)c2cccc(OCc3c(Cl)ccc(N(C)C(=O)CNC(=O)/C=C/c4ccc(N5CCCC5=O)cc4)c3Cl)c2n1 |

Biological target: T3, B2 bradykinin receptor (Cavia porcellus, UniProt O70526)
T3 sequence (O70526 whole entry): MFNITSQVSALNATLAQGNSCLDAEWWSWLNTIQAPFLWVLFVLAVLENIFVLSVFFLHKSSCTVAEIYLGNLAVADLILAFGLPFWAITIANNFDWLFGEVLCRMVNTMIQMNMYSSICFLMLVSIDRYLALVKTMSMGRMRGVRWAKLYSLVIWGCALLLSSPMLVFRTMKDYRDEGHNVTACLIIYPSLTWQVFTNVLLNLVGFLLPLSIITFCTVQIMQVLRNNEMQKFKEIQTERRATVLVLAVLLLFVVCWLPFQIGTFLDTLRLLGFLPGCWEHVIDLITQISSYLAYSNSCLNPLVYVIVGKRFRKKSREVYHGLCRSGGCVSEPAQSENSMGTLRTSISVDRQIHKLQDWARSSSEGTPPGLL
Experiment: Concentration required to inhibit specific binding of [3H]-BK(0.06 nM) to the B2 receptor in guinea pig ileum membrane;
Assay type: tissue-based
Summary of the method: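 Male Hartley guinea pig ileum membranes (homogenised, 1000g debris spin, 10000g pellet) at 0.2 mg protein/mL in pH 6.8 TES buffer with 1,10-phenanthroline, bacitracin, DTT, captopril, 0.1% BSA; incubated with 0.06 nM [3H]BK and varying compound concentrations, 60 min room temperature; GF/B filtration, scintillation counting. Nonspecific binding with 1 μM unlabeled BK; three experiments; IC50 averaged from ≥3 determinations.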

| IC50 [nM] | Compound |
| --- | --- |
| 6.1 | Cc1cc(OCc2ccccn2)c2cccc(OCc3c(Cl)ccc(N(C)C(=O)CNC(=O)/C=C/c4ccc(NC(=O)c5ccncc5)cc4)c3Cl)c2n1 |

Biological target: T3, B2 bradykinin receptor
Experiment: Concentration required to inhibit specific binding of [3H]-BK(0.06 nM) to the bradykinin receptor B2
Summary of the method: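 Guinea pig (male Hartley) ileum membranes in pH 6.8 TES buffer with phenanthroline, bacitracin, DTT, captopril and 0.1% BSA; 0.2 mg protein/mL incubated with 0.06 nM [3H]BK and varying test concentrations, 60 min at room temperature; filtration on glass fiber filters, scintillation counting. Nonspecific binding with 1 μM unlabeled BK. IC50 averaged over at least three determinations.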

| IC50 [nM] | Compound |
| --- | --- |
| 26 | COc1nc2c(OCc3c(Cl)ccc(N(C)C(=O)CNC(=O)/C=C/c4ccc(NC(C)=O)nc4)c3Cl)cccc2n1Cc1ccccc1 |
| 50 | CNC(=O)c1ccc(/C=C/C(=O)NCC(=O)N(C)c2ccc(Cl)c(COc3cccc4c(OCC(=O)O)cc(C)nc34)c2Cl)cc1 |
| 4.2 | CCOC(=O)Cn1c(OC)nc2c(OCc3c(Cl)ccc(N(C)C(=O)CNC(=O)/C=C/c4ccc(NC(C)=O)nc4)c3Cl)cccc21 |
| 1.2 | CC(=O)Nc1ccc(/C=C/C(=O)NCC(=O)N(C)c2ccc(Cl)c(COc3cccc4c(OCc5ccccn5)cc(C)nc34)c2Cl)cn1 |
| 4.6 | COCCn1c(OC)nc2c(OCc3c(Cl)ccc(N(C)C(=O)CNC(=O)/C=C/c4ccc(NC(C)=O)nc4)c3Cl)cccc21 |

System: WI-38
Experiment: Relative agonistic activity (10 uM) induced PGE-2 production in human fibroblast WI-38 cells compared to bradykinin (100 nM)
Assay type: functional
Summary of the method: (§3)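 WI-38 human fibroblasts seeded 1 × 10^5 cells/well in E-MEM with 1% FBS, cultured 24 h. Medium replaced with Hanks-BSA buffer, then test compound for 30 min at 37 °C. Supernatant PGE2 measured by EIA, with control (no compound) subtracted. Result expressed relative to 100 nM BK.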

| Compound | Relative agonistic activity [%] |
| --- | --- |
| COc1nc2c(OCc3c(Cl)ccc(N(C)C(=O)CNC(=O)/C=C/c4ccc(NC(C)=O)nc4)c3Cl)cccc2n1Cc1ccccc1 | 73.9 |
| COc1nc2c(OCc3c(Cl)ccc(N(C)C(=O)CNC(=O)/C=C/c4ccc(NC(C)=O)nc4)c3Cl)cccc2n1Cc1ccccn1 | 89.5 |
| CCOC(=O)Cn1c(OC)nc2c(OCc3c(Cl)ccc(N(C)C(=O)CNC(=O)/C=C/c4ccc(NC(C)=O)nc4)c3Cl)cccc21 | 121 |
| COCCn1c(OC)nc2c(OCc3c(Cl)ccc(N(C)C(=O)CNC(=O)/C=C/c4ccc(NC(C)=O)nc4)c3Cl)cccc21 | 54.8 |

System: WI-38
Experiment: Relative agonistic activity (1 uM) induced PGE-2 production in human fibroblast WI-38 cells compared to bradykinin (100 nM)
Assay type: functional
Summary of the method: as §3

| Compound | Relative agonistic activity [%] |
| --- | --- |
| COc1nc2c(OCc3c(Cl)ccc(N(C)C(=O)CNC(=O)/C=C/c4ccc(NC(C)=O)nc4)c3Cl)cccc2n1Cc1ccccc1 | 84.5 |
| COc1nc2c(OCc3c(Cl)ccc(N(C)C(=O)CNC(=O)/C=C/c4ccc(NC(C)=O)nc4)c3Cl)cccc2n1Cc1ccccn1 | 114 |
| COCCn1c(OC)nc2c(OCc3c(Cl)ccc(N(C)C(=O)CNC(=O)/C=C/c4ccc(NC(C)=O)nc4)c3Cl)cccc21 | 38.3 |
